We go through one compound from ChEMBL document CHEMBL4715822, “Structure-based lead optimization to improve antiviral potency and ADMET properties of phenyl-1H-pyrrole-carboxamide entry inhibitors targeted to HIV-1 gp120” (Eur J Med Chem, 2018).

Data set [1] has as its system Human immunodeficiency virus 1. Kind of data set: Antiviral activity against clinical isolate HIV-1 93RW018 infected in human PBMC cells assessed as reduction in viral transmission to TZM-bl cells pretreated for 1 hr before viral transmission and further incubated for 48 hrs by luciferase based assay. The format is functional, organism-based. To be noted: Human immunodeficiency virus 1, 93RW018, PBMC.

Data set [2] is described as follows: Apparent permeability across apical to basolateral side in human Caco2 cells incubated for 2 hrs by LC-MS/MS analysis. The format is ADME, cell-based, Caco-2. To be noted: caco-2, 2 h. An outline of the steps:
(§1)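 Caco-2 monolayers grown three weeks to differentiate; compound in transport buffer pH 7.4 (glucose, 10 mM HEPES, HBSS) added apical (A-B) or basal (B-A) side, with or without 100 μM verapamil; 2 h incubation, both sides sampled. Lucifer yellow 100 μM on A side checks integrity (≤2% transport). Papp = (dQ/dt)/(C0 × A); efflux ratio = Papp(B→A)/Papp(A→B).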
(In general: Caco-2 monolayers are a common model of the intestinal barrier.)

For data set [3], the system named is Human immunodeficiency virus 1. Kind of data set: Antiviral activity against pseudovirus HIV-1 HXB-2 harboring Env A204D mutant infected in human U87.CD4.CXCR4 cells assessed as reduction in viral infection pretreated for 30 mins before viral infection and measured after 3 days by luciferase based assay. It is filed as functional, cell-based, M:B_HXB2R. In short, it runs like this: (§2)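 Pseudoviruses made in HEK293T by co-transfecting an Env-deleted backbone (pSG3Δenv or pNL4-3.Luc.R-.E-) with an HXB-2 Env plasmid carrying single or double substitutions; Env sequences confirmed by sequencing. Virus pretreated 30 min with graded compound, added to U87-CD4-CXCR4 cells (1 × 10⁴/well, plated overnight), incubated 3 days. Cells lysed, luciferase measured, IC50 calculated.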

The nature of data set [4]: Solubility in 5% DMSO at pH 7.4 at 500 uM incubated for 90 mins in shaker by spectrophotometry. The format is physicochemical. In short, it runs like this: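 DMSO stock diluted to 500 μM in universal aqueous buffer pH 7.4 with 2 or 5% DMSO final; quadruplicate, 90 min shaking at room temperature in filter plate, vacuum filtered; filtrate in 20% acetonitrile read by UV absorbance at six wavelengths. Filtrate/standard ratio binned as ~500, 100–500 or <100 μM.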

Data set [5] relates to Human immunodeficiency virus 1. Kind of data set: Antiviral activity against clinical isolate HIV-1 Ru132 infected in human PBMC cells assessed as reduction in viral transmission to TZM-bl cells pretreated for 1 hr before viral transmission and further incubated for 48 hrs by luciferase based assay. It is filed as functional, cell-based. To be noted: Human immunodeficiency virus 1, Ru132, PBMC. In short, it runs like this: (§3)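 PBMC from healthy HIV-negative donors infected with replication-competent virus in the presence of 30 μg/ml DEAE-dextran. On day 4 post-infection, cells washed free of virus and counted. 2 × 10⁴ infected PBMC/well pretreated with escalating compound for 1 h at 37 °C, then co-cultured 48 h with TZM-bl targets (10⁴/well, plated 24 h before). TZM-bl lysed, luciferase read, IC50 calculated.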

A short description of data set [6]: Apparent permeability across basolateral to apical side in human Caco2 cells incubated for 2 hrs by LC-MS/MS analysis. It is filed as ADME, cell-based, Caco-2. To be noted: caco-2, 2 h. In short, it runs like this: as §1
Data set [7] deals with Human immunodeficiency virus 1. The data set can be described thus: Antiviral activity against clinical isolate HIV-1 RU570 infected in human PBMC cells assessed as reduction in viral transmission to TZM-bl cells pretreated for 1 hr before viral transmission and further incubated for 48 hrs by luciferase based assay. To be noted: Human immunodeficiency virus 1, RU570, PBMC. The format is functional, cell-based.

For data set [8], the system named is Human immunodeficiency virus 1. The data set can be described thus: Antiviral activity against clinical isolate HIV-1 92US073 infected in human PBMC cells assessed as reduction in viral transmission to TZM-bl cells pretreated for 1 hr before viral transmission and further incubated for 48 hrs by luciferase based assay. It is filed as functional, cell-based. To be noted: Human immunodeficiency virus 1, 92US073, PBMC. An outline of the steps: as §3

The subject of data set [9] is Human immunodeficiency virus 1. The data set can be described thus: Antiviral activity against pseudovirus HIV-1 HXB-2 harboring Env M434I mutant infected in human U87.CD4.CXCR4 cells assessed as reduction in viral infection pretreated for 30 mins before viral infection and measured after 3 days by luciferase based assay. The format is functional, cell-based, M:B_HXB2R. In short, it runs like this:
as §2

The test system of data set [10] is Human immunodeficiency virus 1. The data set can be described thus: Antiviral activity against pseudovirus HIV-1 HXB-2 harboring Env F468L mutant infected in human U87.CD4.CXCR4 cells assessed as reduction in viral infection pretreated for 30 mins before viral infection and measured after 3 days by luciferase based assay. It is filed as functional, cell-based, M:B_HXB2R. In short, it runs like this: as §2

The subject of data set [11] is Human immunodeficiency virus 1. Kind of data set: Antiviral activity against pseudovirus HIV-1 HXB-2 harboring Env S375Y mutant infected in human U87.CD4.CXCR4 cells assessed as reduction in viral infection pretreated for 30 mins before viral infection and measured after 3 days by luciferase based assay. The format is functional, cell-based, M:B_HXB2R. An outline of the steps: as §2

The test system of data set [12] is Human immunodeficiency virus 1. Kind of data set: Antiviral activity against clinical isolate HIV-1 CMU02 infected in human PBMC cells assessed as reduction in viral transmission to TZM-bl cells pretreated for 1 hr before viral transmission and further incubated for 48 hrs by luciferase based assay. It is filed as functional, cell-based. To be noted: Human immunodeficiency virus 1, CMU02, PBMC.

In data set [13] the test system is Human immunodeficiency virus 1. Kind of data set: Antiviral activity against pseudovirus HIV-1 HXB-2 harboring Env S375W mutant infected in human U87.CD4.CXCR4 cells assessed as reduction in viral infection pretreated for 30 mins before viral infection and measured after 3 days by luciferase based assay. The format is functional, cell-based, M:B_HXB2R. In short, it runs like this:
as §2

Data set [14] deals with Human immunodeficiency virus 1. Kind of data set: Antiviral activity against clinical isolate HIV-1 93RW034 infected in human PBMC cells assessed as reduction in viral transmission to TZM-bl cells pretreated for 1 hr before viral transmission and further incubated for 48 hrs by luciferase based assay. To be noted: Human immunodeficiency virus 1, 93RW034, PBMC. The format is functional, organism-based.

The subject of data set [15] is Human immunodeficiency virus 1. The data set can be described thus: Antiviral activity against pseudovirus HIV-1 HXB-2 harboring Env L116P mutant infected in human U87.CD4.CXCR4 cells assessed as reduction in viral infection pretreated for 30 mins before viral infection and measured after 3 days by luciferase based assay. The format is functional, cell-based, M:B_HXB2R. In short, it runs like this:
as §2

Data set [16] deals with Human immunodeficiency virus 1. The data set can be described thus: Antiviral activity against pseudovirus HIV-1 HXB-2 harboring Env I424F mutant infected in human U87.CD4.CXCR4 cells assessed as reduction in viral infection pretreated for 30 mins before viral infection and measured after 3 days by luciferase based assay. The format is functional, cell-based, M:B_HXB2R. In short, it runs like this:
as §2

Data set [17] concerns Human immunodeficiency virus 1. The data set can be described thus: Antiviral activity against clinical isolate HIV-1 BCF03 infected in human PBMC cells assessed as reduction in viral transmission to TZM-bl cells pretreated for 1 hr before viral transmission and further incubated for 48 hrs by luciferase based assay. The format is functional, cell-based. To be noted: Human immunodeficiency virus 1, BCF03, PBMC.

Data set [18] relates to Human immunodeficiency virus 1. Kind of data set: Antiviral activity against pseudovirus HIV-1 HXB-2 harboring Env M434I/I595F double mutant infected in human U87.CD4.CXCR4 cells assessed as reduction in viral infection pretreated for 30 mins before viral infection and measured after 3 days by luciferase based assay. It is filed as functional, cell-based, M:B_HXB2R. An outline of the steps:
as §2

For data set [19], the system named is Human immunodeficiency virus 1. The data set can be described thus: Antiviral activity against Laboratory adapted HIV-1 89.6 infected in human PBMC cells assessed as reduction in viral transmission to TZM-bl cells pretreated for 1 hr before viral transmission and further incubated for 48 hrs by luciferase based assay. The format is functional, cell-based. To be noted: Human immunodeficiency virus 1, 89.6, PBMC.

Data set [20] concerns Human immunodeficiency virus 1. Kind of data set: Antiviral activity against pseudovirus HIV-1 HXB-2 harboring Env S375H mutant infected in human U87.CD4.CXCR4 cells assessed as reduction in viral infection pretreated for 30 mins before viral infection and measured after 3 days by luciferase based assay. The format is functional, cell-based, M:B_HXB2R. In short, it runs like this:
as §2

Data set [21] relates to Human immunodeficiency virus 1. Kind of data set: Antiviral activity against clinical isolate HIV-1 BCF01 infected in human PBMC cells assessed as reduction in viral transmission to TZM-bl cells pretreated for 1 hr before viral transmission and further incubated for 48 hrs by luciferase based assay. To be noted: Human immunodeficiency virus 1, BCF01, PBMC. It is filed as functional, cell-based. In short, it runs like this:
as §3

Data set [22] deals with Human immunodeficiency virus 1. Kind of data set: Antiviral activity against clinical isolate HIV-1 93BR019 infected in human PBMC cells assessed as reduction in viral transmission to TZM-bl cells pretreated for 1 hr before viral transmission and further incubated for 48 hrs by luciferase based assay. The format is functional, cell-based. To be noted: Human immunodeficiency virus 1, 93BR019, PBMC.

The IC50 is the point on the concentration scale where inhibition reaches its midpoint. A word on the solubility (kinetic): it is the concentration staying in solution when a stock, usually in DMSO, is diluted into the medium.

In brackets after ≈: the same amount, converted by molar mass.

In the case of `COc1cnc(-n2cnc(C)n2)c2[nH]cc(C(=O)C(=O)N3CCN(C(=O)c4ccccc4)CC3)c12`, the IC50 is 100 nM in data set [1]; over 1000 nM in [3]; 100 nM in [5]; 100 nM in [7]; 100 nM in data set [8]; 8 nM in data set [9]. Moreover, the IC50 in data set [10] was 8 nM; in [11] it was over 1000 nM; in [12] it was over 6000 nM; in data set [13], over 1000 nM; in data set [14], 100 nM; in [15], over 1000 nM. Moreover, the IC50 is over 1000 nM in [16]; over 6000 nM in data set [17]; 8 nM in [18]; 100 nM in data set [19]; over 1000 nM in data set [20]; over 6000 nM in data set [21]. In addition, the IC50 in data set [22] came to 100 nM. Moreover, the values for the Papp in [2] and in [6] were 9.27 10^-6 cm/s and 32 10^-6 cm/s, respectively. The compound further registered a solubility (kinetic) at […], 500 µM in data set [4] of 100 µM (≈ 47.3 µg/mL).
